Article PMC5561660 (Organic & biomolecular chemistry, 2017)
Where two headings read alike, the source gives them in different places.

Columns and labels:
[1] = molecular target: T1, human VAChT (Homo sapiens, UniProt Q16572); settings: read-out: Ki VAChT, mean ± SEM, cited from earlier work
T1 sequence (Q16572 1-532): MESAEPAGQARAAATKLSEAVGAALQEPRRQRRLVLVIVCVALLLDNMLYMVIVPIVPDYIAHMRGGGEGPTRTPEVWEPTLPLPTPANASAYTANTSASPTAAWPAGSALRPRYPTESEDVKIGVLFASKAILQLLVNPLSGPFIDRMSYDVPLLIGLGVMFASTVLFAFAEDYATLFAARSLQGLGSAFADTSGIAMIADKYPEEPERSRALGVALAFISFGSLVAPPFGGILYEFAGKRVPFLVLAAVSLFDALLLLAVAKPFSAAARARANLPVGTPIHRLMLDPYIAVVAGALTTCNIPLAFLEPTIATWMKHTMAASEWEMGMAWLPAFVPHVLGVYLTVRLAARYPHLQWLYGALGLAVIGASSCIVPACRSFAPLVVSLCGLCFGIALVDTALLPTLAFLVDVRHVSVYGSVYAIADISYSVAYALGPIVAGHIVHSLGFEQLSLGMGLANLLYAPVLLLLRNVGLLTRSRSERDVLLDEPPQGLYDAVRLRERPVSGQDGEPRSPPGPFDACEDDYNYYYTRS

[2] = test system: σ1 receptor; settings: selectivity ratio, cited from earlier work
[3] = molecular target: σ1 receptor (Cavia porcellus, UniProt Q60492); settings: read-out: Ki σ1, mean ± SEM, cited from earlier work
[4] = molecular target: T2, σ2 receptor (Rattus norvegicus, UniProt Q5U3Y7); settings: read-out: Ki σ2, mean ± SEM, cited from earlier work
T2 sequence (Q5U3Y7 1-176): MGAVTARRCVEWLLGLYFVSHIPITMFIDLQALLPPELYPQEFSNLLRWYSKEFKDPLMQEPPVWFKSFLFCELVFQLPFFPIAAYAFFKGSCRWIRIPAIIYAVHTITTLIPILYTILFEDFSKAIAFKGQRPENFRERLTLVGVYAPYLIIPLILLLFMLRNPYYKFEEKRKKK

[5] = test system: σ2 receptor; settings: selectivity ratio, cited from earlier work
[6] = molecular target: T1, human VAChT; assay: VAChT competitive binding, displacement of
Summary of the method: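 Postnuclear supernatant (200 µg) from PC12A123.7 cells expressing human VAChT, incubated with (−)-[3H]vesamicol and test compound (0.1–10,000 nM, 10-fold steps) in 110 mM potassium tartrate, 20 mM HEPES pH 7.4, 1 mM DTT, 0.02% sodium azide, 22 °C, 24 h. Duplicate filtration on PEI-coated GF/F filters, buffer washes, scintillation counting. Ki from rectangular hyperbola fit of averaged data; ≥2 independent assays.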

σ1 receptor (Cavia porcellus, UniProt Q60492), sequence (Q60492 whole entry): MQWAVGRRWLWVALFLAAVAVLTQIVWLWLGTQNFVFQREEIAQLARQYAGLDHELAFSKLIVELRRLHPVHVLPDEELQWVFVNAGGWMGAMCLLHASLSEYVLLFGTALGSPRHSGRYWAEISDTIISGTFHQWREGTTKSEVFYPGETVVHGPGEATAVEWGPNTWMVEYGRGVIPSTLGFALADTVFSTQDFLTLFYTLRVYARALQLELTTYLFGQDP

**Q.** Which results are given for `O=C(c1ccc(OCCF)cc1)C1CCN(C2Cc3ccccc3CC2O)CC1` (racemic) [(±)-5, (4-(2-fluoroethoxy)phenyl)(1-(3-hydroxy-1,2,3,4-tetrahydronaphthalen-2-yl)piperidin-4-yl)methanone]?
**A.** Ki ([1]; ref [20]): 38 ± 3.8 nM; σ1/VAChT ([2]; ref [20]): 56; Ki ([3]; ref [20]): 2120 ± 50 nM; Ki ([4]; ref [20]): 1860 ± 140 nM; σ2/VAChT ([5]; ref [20]): 49

**Q.** What does the source list for `O=C(c1ccc(OCCF)nc1)C1CCN(C2Cc3ccccc3CC2O)CC1` (racemic) [(±)-6, (6-(2-fluoroethoxy)pyridin-3-yl)(1-(3-hydroxy-1,2,3,4-tetrahydronaphthalen-2-yl)piperidin-4-yl)methanone]?
**A.** Ki ([1]; ref [23]): 1.74 ± 0.32 nM; σ1/VAChT ([2]; ref [23]): 8; Ki ([3]; ref [23]): 13.2 ± 0.2 nM; Ki ([4]; ref [23]): 1890 ± 240 nM; σ2/VAChT ([5]; ref [23]): 1086

**Q.** Which Ki [6] does the source give for `O=C(c1ccc(NCCF)cc1)C1CCN(C2Cc3ccccc3CC2O)CC1` (racemic) [(±)-7, (4-((2-Fluoroethyl)amino)phenyl)(1-(3-hydroxy-1,2,3,4-tetrahydronaphthalen-2-yl)piperidin-4-yl)methanone] here?
**A.** Its Ki is 2.68 ± 0.23 nM.
